Source: ChEMBL document CHEMBL4028848, “Discovery of N-{4-[5-(4-Fluorophenyl)-3-methyl-2-methylsulfanyl-3H-imidazol-4-yl]-pyridin-2-yl}-acetamide (CBS-3595), a Dual p38α MAPK/PDE-4 Inhibitor with Activity against TNFα-Related Diseases” (J Med Chem, 2017)
Each block holds one molecule with its values, some of them ahead of it. Activity calls are given as the source filed them. The rule behind the calls is not given here.

Experiments:
[1] = AUC (0 to t) in human at 50 mg, po administered as single dose; type: ADME, organism-based; details: in vivo
How it was run: (§1)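 Placebo-controlled, single-blind, randomized, consecutive-dosing study in healthy subjects given single oral doses, with 10 mg also given fasting and fed in a crossover. Plasma parent and active metabolite were measured predose and from 0.25 to 36 h post dose. PK parameters were derived from individual concentration–time profiles and reported as means.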

[2] = AUC (0 to infinity) in human at 20 mg, po administered as single dose; type: ADME, organism-based; parameters: dose 20 mg, time infinity, route oral; details: in vivo; how it was run: as §1
[3] = Tmax in fasting human at 10 mg, po administered as single dose; type: ADME, organism-based; details: in vivo
How it was run: (§2)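 Healthy subjects received single oral doses of 10, 20, 30 or 50 mg in a placebo-controlled, single-blind, randomized consecutive-dose study; 10 mg was also given fasting vs fed in a crossover. Plasma drug was sampled pre-dose and from 0.25 to 36 h post-dose. Mean Tmax was taken from individual concentration–time profiles.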

[4] = Cmax in fasting human at 10 mg, po administered as single dose; type: ADME, organism-based; parameters: dose 10 mg, route oral; details: in vivo; how it was run: as §1
[5] = Cmax in human at 50 mg, po administered as single dose; type: ADME, organism-based; parameters: dose 50 mg, route oral; details: in vivo
[6] = Tmax in human at 20 mg, po administered as single dose; type: ADME, organism-based; details: in vivo; how it was run: as §2
[7] = AUC (0 to t) in human at 30 mg, po administered as single dose; type: ADME, organism-based; details: in vivo; how it was run: as §1
[8] = Tmax in human at 50 mg, po administered as single dose; type: ADME, organism-based; details: in vivo; how it was run: as §2
[9] = Half life in human at 50 mg, po administered as single dose; type: ADME, organism-based; details: in vivo
How it was run: (§3)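 Oral single-dose PK; plasma concentrations of parent and metabolite measured. Dogs: blood sampled 0.25 to 24 h after dosing. Humans: healthy subjects, placebo-controlled single-blind randomized consecutive dosing, plasma sampled predose and 0.25–36 h post dose. 10 mg also given fasting and fed in crossover. Parameters derived from individual concentration–time profiles.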

[10] = AUC (0 to t) in human at 20 mg, po administered as single dose; type: ADME, organism-based; details: in vivo; how it was run: as §1
[11] = AUC (0 to t) in human at 10 mg, po administered as single dose; type: ADME, organism-based; details: in vivo; how it was run: as §1
[12] = target: Mitogen-activated protein kinase 13 (Homo sapiens) (UniProt O15264); assay: Inhibition of p38MAPK delta (unknown origin) at 10 uM relative to control
[13] = AUC (0 to t) in fasting human at 10 mg, po administered as single dose; type: ADME, organism-based; details: in vivo; how it was run: as §1
[14] = target: Mitogen-activated protein kinase 14 (Homo sapiens, UniProt Q16539); assay: Inhibition of P38 MAPKalpha in LPS-stimulated human whole blood assessed as decrease in TNFalpha level
[15] = AUC (0 to infinity) in human at 30 mg, po administered as single dose; type: ADME, organism-based; parameters: dose 30 mg, time infinity, route oral; details: in vivo; how it was run: as §1
[16] = target: 3',5'-cyclic-AMP phosphodiesterase 4B (Homo sapiens, UniProt Q07343); assay: Inhibition of human PDE4B1 expressed in sf9 cells
[17] = AUC (0 to infinity) in fed human at 10 mg, po administered as single dose; type: ADME, organism-based; parameters: dose 10 mg, route oral, time infinity; details: in vivo; how it was run: as §1
[18] = AUC (0 to t) in fed human at 10 mg, po administered as single dose; type: ADME, organism-based; details: in vivo; how it was run: as §1
[19] = Half life in fasting human at 10 mg, po administered as single dose; type: ADME, organism-based; details: in vivo; how it was run: as §3
[20] = Tmax in human at 30 mg, po administered as single dose; type: ADME, organism-based; details: in vivo; how it was run: as §2
[21] = Cmax in human at 20 mg, po administered as single dose; type: ADME, organism-based; parameters: dose 20 mg, route oral; details: in vivo; how it was run: as §3
[22] = AUC (0 to infinity) in human at 50 mg, po administered as single dose; type: ADME, organism-based; parameters: dose 50 mg, time infinity, route oral; details: in vivo; how it was run: as §1
[23] = Half life in human at 20 mg, po administered as single dose; type: ADME, organism-based; details: in vivo; how it was run: as §3
[24] = target: T1, 3',5'-cyclic-AMP phosphodiesterase 4D (Homo sapiens, UniProt Q08499); assay: Inhibition of human PDE4D3 expressed in sf9 cells
[25] = Half life in human at 10 mg, po administered as single dose; type: ADME, organism-based; details: in vivo; how it was run: as §3
Homo sapiens [26] = organism: Homo sapiens; assay: Inhibition of PDE3 in human U937 cells assessed as [3H]cAMP hydrolysis at 10 uM; type: cell-based
[27] = target: cGMP-specific 3',5'-cyclic phosphodiesterase (Homo sapiens) (UniProt O76074); assay: Inhibition of PDE5 in human U937 cells assessed as [3H]cAMP hydrolysis at 10 uM; type: cell-based
[28] = Fraction unbound in human plasma; type: ADME, cell-free
How it was run: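 Plasma protein binding measured in human, Sprague–Dawley rat and Cynomolgus monkey plasma at 1, 10 and 30 μM compound. Reported as unbound fraction (%).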

[29] = Tmax in fed human at 10 mg, po administered as single dose; type: ADME, organism-based; details: in vivo; how it was run: as §2
[30] = Half life in fed human at 10 mg, po administered as single dose; type: ADME, organism-based; details: in vivo; how it was run: as §3
Homo sapiens [31] = assay: Toxicity in human assessed as effect on CNS at 50 mg, po administered as single dose; type: organism-based; details: in vivo
How it was run: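 Single oral 50 mg dose given to healthy subjects in a placebo-controlled, single-blind, randomized FIH study. Adverse events, vital signs and physical findings were recorded, including CNS effects.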

[32] = AUC (0 to infinity) in fasting human at 10 mg, po administered as single dose; type: ADME, organism-based; parameters: dose 10 mg, time infinity, route oral; details: in vivo; how it was run: as §1
[33] = Half life in human at 30 mg, po administered as single dose; type: ADME, organism-based; details: in vivo; how it was run: as §3
[34] = Cmax in fed human at 10 mg, po administered as single dose; type: ADME, organism-based; parameters: dose 10 mg, route oral; details: in vivo; how it was run: as §1
[35] = Cmax in human at 10 mg, po administered as single dose; type: ADME, organism-based; parameters: dose 10 mg, route oral; details: in vivo; how it was run: as §3
[36] = target: T1, 3',5'-cyclic-AMP phosphodiesterase 4D; assay: Inhibition of human PDE4D2 expressed in sf9 cells
[37] = target: RAF proto-oncogene serine/threonine-protein kinase (Homo sapiens) (UniProt P04049); assay: Inhibition of c-RAF (unknown origin) at 10 uM relative to control
[38] = Cmax in human at 30 mg, po administered as single dose; type: ADME, organism-based; parameters: dose 30 mg, route oral; details: in vivo; how it was run: as §3
[39] = AUC (0 to infinity) in human at 10 mg, po administered as single dose; type: ADME, organism-based; parameters: dose 10 mg, time infinity, route oral; details: in vivo; how it was run: as §1
[40] = Inhibition of PDE4 in human U937 cells assessed as [3H]cAMP hydrolysis; type: cell-based
[41] = target: 3',5'-cyclic-AMP phosphodiesterase 4A (Homo sapiens, UniProt P27815); assay: Inhibition of human PDE4A4 expressed in sf9 cells
[42] = target: Mitogen-activated protein kinase 9 (Homo sapiens) (UniProt P45984); assay: Inhibition of JNK2alpha2 (unknown origin) at 10 uM relative to control
[43] = Tmax in human at 10 mg, po administered as single dose; type: ADME, organism-based; details: in vivo; how it was run: as §2
[44] = target: 3',5'-cyclic-AMP phosphodiesterase 4C (Homo sapiens, UniProt Q08493); assay: Inhibition of human PDE4C1 expressed in sf9 cells
Salmonella typhimurium = assay: Genotoxicity in Salmonella typhimurium in absence of S9 fraction by Ames test; type: toxicity; details: salmonella enterica subsp. enterica serovar typhimurium
How it was run: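 Bacterial reverse mutation (Ames) test in S. typhimurium and E. coli strains, run with and without S9 mix.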

T1 sequence (Q08499 whole entry): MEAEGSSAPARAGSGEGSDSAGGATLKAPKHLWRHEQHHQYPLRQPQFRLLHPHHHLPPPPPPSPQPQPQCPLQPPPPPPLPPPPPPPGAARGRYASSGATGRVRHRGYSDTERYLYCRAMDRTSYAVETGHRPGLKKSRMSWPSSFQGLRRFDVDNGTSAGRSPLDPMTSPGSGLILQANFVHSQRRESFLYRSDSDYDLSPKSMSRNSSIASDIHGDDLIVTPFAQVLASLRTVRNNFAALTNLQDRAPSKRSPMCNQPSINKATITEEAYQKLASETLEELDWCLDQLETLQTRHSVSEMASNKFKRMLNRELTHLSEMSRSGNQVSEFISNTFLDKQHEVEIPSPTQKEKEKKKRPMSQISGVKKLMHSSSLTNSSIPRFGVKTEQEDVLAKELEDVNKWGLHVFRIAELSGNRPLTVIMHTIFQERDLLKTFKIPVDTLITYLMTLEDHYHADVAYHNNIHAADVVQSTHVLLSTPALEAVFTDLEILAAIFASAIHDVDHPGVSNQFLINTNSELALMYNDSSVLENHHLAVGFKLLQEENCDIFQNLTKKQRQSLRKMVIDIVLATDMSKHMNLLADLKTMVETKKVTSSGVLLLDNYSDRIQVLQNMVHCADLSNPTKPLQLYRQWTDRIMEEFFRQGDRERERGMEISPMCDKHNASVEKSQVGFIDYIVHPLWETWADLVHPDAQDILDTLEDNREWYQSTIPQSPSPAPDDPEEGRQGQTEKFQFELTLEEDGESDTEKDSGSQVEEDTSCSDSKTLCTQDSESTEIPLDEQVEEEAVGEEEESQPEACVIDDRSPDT
Chain of RAF proto-oncogene serine/threonine-protein kinase (Homo sapiens) (P04049 whole entry): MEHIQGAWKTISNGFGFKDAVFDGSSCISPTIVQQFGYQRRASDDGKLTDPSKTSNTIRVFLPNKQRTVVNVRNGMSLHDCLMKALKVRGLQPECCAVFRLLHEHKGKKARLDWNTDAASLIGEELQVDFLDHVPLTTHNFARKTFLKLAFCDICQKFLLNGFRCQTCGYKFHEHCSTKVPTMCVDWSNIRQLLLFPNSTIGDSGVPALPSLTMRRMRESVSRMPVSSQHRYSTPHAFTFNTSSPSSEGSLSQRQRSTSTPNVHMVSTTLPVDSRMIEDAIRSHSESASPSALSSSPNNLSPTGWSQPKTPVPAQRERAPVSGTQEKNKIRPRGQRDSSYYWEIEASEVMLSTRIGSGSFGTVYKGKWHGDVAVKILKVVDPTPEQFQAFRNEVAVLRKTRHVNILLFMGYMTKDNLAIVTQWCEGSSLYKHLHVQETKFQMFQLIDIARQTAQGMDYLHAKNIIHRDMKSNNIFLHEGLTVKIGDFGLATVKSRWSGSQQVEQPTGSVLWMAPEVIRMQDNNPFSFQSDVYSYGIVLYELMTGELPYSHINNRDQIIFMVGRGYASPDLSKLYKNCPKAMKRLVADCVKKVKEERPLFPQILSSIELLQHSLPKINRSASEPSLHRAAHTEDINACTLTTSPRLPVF
Chain of 3',5'-cyclic-AMP phosphodiesterase 4B (Q07343 whole entry): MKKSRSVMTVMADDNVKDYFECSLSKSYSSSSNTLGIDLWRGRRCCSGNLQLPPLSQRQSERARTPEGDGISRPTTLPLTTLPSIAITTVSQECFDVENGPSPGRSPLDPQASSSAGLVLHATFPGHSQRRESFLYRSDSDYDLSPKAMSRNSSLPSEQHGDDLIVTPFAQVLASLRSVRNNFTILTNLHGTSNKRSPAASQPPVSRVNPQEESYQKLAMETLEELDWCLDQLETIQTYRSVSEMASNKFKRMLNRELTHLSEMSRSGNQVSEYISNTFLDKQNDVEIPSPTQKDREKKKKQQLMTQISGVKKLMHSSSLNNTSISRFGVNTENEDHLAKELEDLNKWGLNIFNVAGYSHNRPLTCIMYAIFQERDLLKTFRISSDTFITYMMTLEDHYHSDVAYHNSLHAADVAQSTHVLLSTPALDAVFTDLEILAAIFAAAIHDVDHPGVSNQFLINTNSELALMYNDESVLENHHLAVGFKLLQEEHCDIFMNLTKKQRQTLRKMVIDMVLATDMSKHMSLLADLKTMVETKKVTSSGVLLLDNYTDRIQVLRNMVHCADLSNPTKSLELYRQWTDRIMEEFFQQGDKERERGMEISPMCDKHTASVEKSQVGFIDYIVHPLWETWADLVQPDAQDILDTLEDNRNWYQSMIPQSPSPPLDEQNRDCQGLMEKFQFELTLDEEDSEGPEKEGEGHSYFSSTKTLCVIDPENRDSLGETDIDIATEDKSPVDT
Chain of Mitogen-activated protein kinase 9 (Homo sapiens) (P45984 whole entry, looked up): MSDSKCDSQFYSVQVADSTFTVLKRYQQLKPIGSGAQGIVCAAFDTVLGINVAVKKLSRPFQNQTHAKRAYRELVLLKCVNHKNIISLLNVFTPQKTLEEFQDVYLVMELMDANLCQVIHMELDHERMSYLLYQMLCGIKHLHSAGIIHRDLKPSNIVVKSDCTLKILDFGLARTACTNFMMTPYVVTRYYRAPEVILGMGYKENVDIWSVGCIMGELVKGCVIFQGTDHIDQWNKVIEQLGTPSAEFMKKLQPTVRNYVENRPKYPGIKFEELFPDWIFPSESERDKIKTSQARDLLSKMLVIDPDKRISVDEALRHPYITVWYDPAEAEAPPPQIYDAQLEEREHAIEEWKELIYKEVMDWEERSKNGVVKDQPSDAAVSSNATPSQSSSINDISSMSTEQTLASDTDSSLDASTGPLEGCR
Chain of Mitogen-activated protein kinase 13 (Homo sapiens) (O15264 whole entry): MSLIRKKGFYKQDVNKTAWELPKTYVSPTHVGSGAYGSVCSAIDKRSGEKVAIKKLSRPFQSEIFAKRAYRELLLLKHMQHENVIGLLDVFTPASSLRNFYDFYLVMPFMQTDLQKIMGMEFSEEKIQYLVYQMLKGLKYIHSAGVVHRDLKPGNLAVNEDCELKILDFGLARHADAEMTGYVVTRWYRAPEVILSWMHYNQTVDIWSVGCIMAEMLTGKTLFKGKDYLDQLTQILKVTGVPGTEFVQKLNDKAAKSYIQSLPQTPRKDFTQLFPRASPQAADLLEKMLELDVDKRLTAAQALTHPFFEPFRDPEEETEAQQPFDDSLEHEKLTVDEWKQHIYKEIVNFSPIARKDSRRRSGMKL
Chain of 3',5'-cyclic-AMP phosphodiesterase 4A (P27815 whole entry): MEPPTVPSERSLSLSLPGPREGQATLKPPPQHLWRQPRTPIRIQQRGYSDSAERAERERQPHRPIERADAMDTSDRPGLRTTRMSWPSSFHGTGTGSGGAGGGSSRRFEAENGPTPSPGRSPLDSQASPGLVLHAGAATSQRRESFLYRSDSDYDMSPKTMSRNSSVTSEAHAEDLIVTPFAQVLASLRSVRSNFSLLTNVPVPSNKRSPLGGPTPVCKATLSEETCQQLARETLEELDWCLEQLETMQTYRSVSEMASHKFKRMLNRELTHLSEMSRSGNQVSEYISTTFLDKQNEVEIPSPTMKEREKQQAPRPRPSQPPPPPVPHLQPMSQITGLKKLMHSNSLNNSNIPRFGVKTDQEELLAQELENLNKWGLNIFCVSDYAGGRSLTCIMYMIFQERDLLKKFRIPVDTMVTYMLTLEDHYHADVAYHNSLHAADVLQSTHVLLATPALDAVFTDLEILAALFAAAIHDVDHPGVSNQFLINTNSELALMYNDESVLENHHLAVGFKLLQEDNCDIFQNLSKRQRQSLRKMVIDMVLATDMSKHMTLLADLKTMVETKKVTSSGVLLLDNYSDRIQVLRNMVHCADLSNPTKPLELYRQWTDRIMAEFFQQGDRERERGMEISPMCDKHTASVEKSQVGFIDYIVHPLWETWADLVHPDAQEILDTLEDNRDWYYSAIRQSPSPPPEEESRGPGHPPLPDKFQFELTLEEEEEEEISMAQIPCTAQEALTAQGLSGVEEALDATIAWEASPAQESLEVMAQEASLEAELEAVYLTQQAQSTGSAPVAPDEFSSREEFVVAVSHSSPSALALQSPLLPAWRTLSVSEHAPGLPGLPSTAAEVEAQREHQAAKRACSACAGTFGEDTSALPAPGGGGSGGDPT
Chain of Mitogen-activated protein kinase 14 (Q16539 whole entry): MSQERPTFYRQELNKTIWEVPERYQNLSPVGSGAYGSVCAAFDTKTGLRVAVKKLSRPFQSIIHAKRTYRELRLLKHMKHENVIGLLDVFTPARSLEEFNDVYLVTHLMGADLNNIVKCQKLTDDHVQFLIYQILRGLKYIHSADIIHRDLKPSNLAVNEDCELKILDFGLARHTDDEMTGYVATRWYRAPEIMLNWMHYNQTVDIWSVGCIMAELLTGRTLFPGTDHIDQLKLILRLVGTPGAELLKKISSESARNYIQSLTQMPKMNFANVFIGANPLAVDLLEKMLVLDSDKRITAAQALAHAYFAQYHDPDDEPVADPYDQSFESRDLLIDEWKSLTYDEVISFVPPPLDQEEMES
Chain of 3',5'-cyclic-AMP phosphodiesterase 4C (Q08493 whole entry): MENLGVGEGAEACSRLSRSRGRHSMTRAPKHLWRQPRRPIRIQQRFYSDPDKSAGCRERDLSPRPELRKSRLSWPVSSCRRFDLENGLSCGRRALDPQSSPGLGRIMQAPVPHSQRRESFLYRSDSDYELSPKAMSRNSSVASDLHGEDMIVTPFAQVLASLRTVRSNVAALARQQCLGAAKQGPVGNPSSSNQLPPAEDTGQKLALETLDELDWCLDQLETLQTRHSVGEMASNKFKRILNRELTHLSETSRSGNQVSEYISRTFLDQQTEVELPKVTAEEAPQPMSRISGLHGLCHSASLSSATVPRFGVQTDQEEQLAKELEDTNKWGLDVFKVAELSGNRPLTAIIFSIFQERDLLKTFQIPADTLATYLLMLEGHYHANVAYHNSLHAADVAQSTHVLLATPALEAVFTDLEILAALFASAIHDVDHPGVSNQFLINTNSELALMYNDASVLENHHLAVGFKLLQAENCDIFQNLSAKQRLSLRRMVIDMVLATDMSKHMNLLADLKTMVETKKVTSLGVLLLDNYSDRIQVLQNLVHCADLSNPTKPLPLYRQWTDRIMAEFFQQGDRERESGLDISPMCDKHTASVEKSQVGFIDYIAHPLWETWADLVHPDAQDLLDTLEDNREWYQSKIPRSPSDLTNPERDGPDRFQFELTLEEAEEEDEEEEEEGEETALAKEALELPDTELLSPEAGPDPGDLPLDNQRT

AUC(0-t) [1]: 8.73 µM·h | AUC(0-inf) [2]: 7.17 µM·h | Tmax [3]: 6 h | Cmax [4]: 150 nM | Cmax [5]: 600 nM | Tmax [6]: 5 h | AUC(0-t) [7]: 7.37 µM·h | Tmax [8]: 5 h | half-life [9]: 9 h | AUC(0-t) [10]: 6.38 µM·h | AUC(0-t) [11]: 2.95 µM·h | inhibition [12]: inactive | AUC(0-t) [13]: 2.82 µM·h | IC50 [14]: 710 nM | AUC(0-inf) [15]: 8.55 µM·h | IC50 [16]: 3500 nM | AUC(0-inf) [17]: 3.07 µM·h | AUC(0-t) [18]: 2.6 µM·h | half-life [19]: 11.3 h | Tmax [20]: 6 h | Cmax [21]: 360 nM | AUC(0-inf) [22]: 9.4 µM·h | half-life [23]: 10.9 h | IC50 [24]: 700 nM | half-life [25]: 9.5 h | inhibition [27]: inactive | fraction unbound [28]: 0.5 | Tmax [29]: 6.7 h | half-life [30]: 10.7 h | AUC(0-inf) [32]: 3.29 µM·h | half-life [33]: 11.3 h | Cmax [34]: 140 nM | Cmax [35]: 190 nM | IC50 [36]: 2400 nM | inhibition [37]: inactive | Cmax [38]: 420 nM | AUC(0-inf) [39]: 3.43 µM·h | IC50 [40]: 2000 nM | IC50 [41]: 9900 nM | inhibition [42]: inactive | Tmax [43]: 4.7 h | IC50 [44]: > 10000 nM
Compound: Cn1c([S+](C)[O-])nc(-c2ccc(F)cc2)c1-c1ccnc(N)c1 (centres undefined)
inhibition (Homo sapiens [26]): inactive | Activity (Homo sapiens [31]): Non-Toxic

Compound: CC(=O)Nc1cc(-c2c(-c3ccc(F)cc3)nc([S+](C)[O-])n2C)ccn1 (centres undefined)
AUC(0-t) [1]: 3.4 µM·h | AUC(0-inf) [2]: 2.24 µM·h | Tmax [3]: 3.3 h | Cmax [4]: 140 nM | Cmax [5]: 590 nM | Tmax [6]: 2.9 h | AUC(0-t) [7]: 2.65 µM·h | Tmax [8]: 1.5 h | half-life [9]: 3.2 h | AUC(0-t) [10]: 1.99 µM·h | AUC(0-t) [11]: 0.95 µM·h | inhibition [12]: 35% | AUC(0-t) [13]: 0.73 µM·h | IC50 [14]: 710 nM | AUC(0-inf) [15]: 3.05 µM·h | IC50 [16]: 1900 nM | AUC(0-inf) [17]: 0.88 µM·h | AUC(0-t) [18]: 0.79 µM·h | half-life [19]: 2.8 h | Tmax [20]: 2.3 h | Cmax [21]: 310 to 314 nM | AUC(0-inf) [22]: 3.58 µM·h | half-life [23]: 3.3 h | IC50 [24]: 800 nM | Activity (Salmonella typhimurium): Non-Toxic | half-life [25]: 2.7 h | inhibition (Homo sapiens [26]): inactive | inhibition [27]: inactive | fraction unbound [28]: 0.5 | Tmax [29]: 3.7 h | half-life [30]: 2.8 h | Activity (Homo sapiens [31]): Non-Toxic | AUC(0-inf) [32]: 0.82 µM·h | half-life [33]: 3.4 h | Cmax [34]: 140 nM | Cmax [35]: 200 nM | IC50 [36]: 1100 nM | inhibition [37]: 36% | Cmax [38]: 420 nM | AUC(0-inf) [39]: 1.04 µM·h | IC50 [40]: 200 to 400 nM | IC50 [41]: 2900 nM | inhibition [42]: 51% | Tmax [43]: 2.2 h | IC50 [44]: 6400 nM
